Measured values: ChEMBL document CHEMBL4706770, “SD-91 as A Potent and Selective STAT3 Degrader Capable of Achieving Complete and Long-Lasting Tumor Regression” (ACS Med Chem Lett, 2021)
pKd: −log10 of the molar value. Active and inactive are the calls of the source. The rule behind the calls is not given here.

Assays:
[1] = target: Protein cereblon/Signal transducer and activator of transcription 4 (Homo sapiens) (UniProt Q96SW2+Q14765); assay: Protac activity at CRBN/STAT4 in human MOLM16 cells assessed as STAT4 degradation at 0.25 to 100 uM incubated for 4 hrs by Western blot analysis; type: cell-based; conditions: dose 0.25-100 µM
Outline: (§1)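 Cells treated 4 h with compounds across 25 nM to 100 μM; STAT proteins detected by Western blot with GAPDH as loading control; STAT3 DC50 estimated by densitometry of STAT3 relative to GAPDH. Applies to MOLM-16 for all STATs, and to SU-DHL-1 and SUP-M2 for STAT3.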

[2] = target: T1, Protein cereblon/Signal transducer and activator of transcription 6 (Homo sapiens) (UniProt P42226+Q96SW2); assay: Protac activity at CRBN/STAT6 in human SU-DHL-1 cells assessed as STAT6 degradation at 0.25 to 100 uM incubated for 4 hrs by Western blot analysis; type: cell-based; conditions: dose 0.25-100 µM
[3] = Drug metabolism buffer pH 8 assessed as conversion to 5-amino-4-(4-(8-((5S,8S,10aR)-8-((S)-5-amino-1-(benzhydrylamino)-1,5-dioxopentan-2-ylcarbamoyl)-6-oxo-5-(5-(phosphonocarbonyl)-1H-indole-2-carboxamido)octahydropyrrolo[1,2-a][1,5]diazocin-3(4H)-yl)-8-oxooct-1-ynyl)-1-oxoisoindolin-2-yl)-5-oxopentanoic acid measured upto 100 hrs by LC/MS/MS analysis; conditions: time hrs <=100
Outline: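 Parent compound incubated in buffer at pH 4 or pH 8, at room temperature or 37 °C. Percentages of the parent, the hydrolysis product and the glutarimide ring-opened product followed over time, up to 96 h.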

[4] = target: Protein cereblon/Signal transducer and activator of transcription 1-alpha/beta (Homo sapiens) (UniProt P42224+Q96SW2); assay: Protac activity at CRBN/STAT1 in human SU-DHL-1 cells […] at 0.25 to 100 uM incubated for 4 hrs by Western blot analysis; type: cell-based; conditions: dose lower 0.25 µM
[5] = (§2) Drug metabolism in complete cell culture medium assessed as (2-(((5S,8S,10aR)-8-(((S)-5-amino-1-(benzhydrylamino)-1,5-dioxopentan-2-yl)carbamoyl)-3-(8-(2-(2,6-dioxopiperidin-3-yl)-1-oxoisoindolin-4-yl)oct-7-ynoyl)-6-oxodecahydropyrrolo[1,2-a][1,5]diazocin-5-yl)carbamoyl)-1H-indole-5-carbonyl)phosphonic acid after 2 hrs
Outline: (§3)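 Parent compound incubated in the cell culture medium used for the cellular assays, with or without cells, at 37 °C. Percentages of the hydrolysis product and the glutarimide ring-opened product measured at time points up to 96 h.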

[6] = target: T1, Protein cereblon/Signal transducer and activator of transcription 6 (Homo sapiens); assay: In vivo protac activity at CRBN/STAT6 degradation in SCID mouse xenografted with human MOLM16 cells assessed as reduction in STAT6 in tumor tissue at 50 mg/kg, iv measured after 24 hrs by immunoblotting analysis; type: functional, organism-based
Outline: (§4)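 SCID mice bearing MOLM-16 tumors given a single iv dose of 50 mg/kg or dosing vehicle. Tumor lysates immunoblotted for STAT3, STAT1 and STAT6 at time points from 1 h to at least 24 h.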

[7] = target: T1, Protein cereblon/Signal transducer and activator of transcription 6 (Homo sapiens); assay: Protac activity at CRBN/STAT6 in human MOLM16 cells assessed as STAT6 degradation at 0.25 to 100 uM incubated for 4 hrs by Western blot analysis; type: cell-based; conditions: dose 0.25-100 µM; outline: as §1
[8] = Stability of compound in buffer pH 8 assessed as conversion to (2-(((5S,8S,10aR)-8-(((S)-5-amino-1-(benzhydrylamino)-1,5-dioxopentan-2-yl)carbamoyl)-3-(8-(2-(2,6-dioxopiperidin-3-yl)-1-oxoisoindolin-4-yl)oct-7-ynoyl)-6-oxodecahydropyrrolo[1,2-a][1,5]diazocin-5-yl)carbamoyl)-1H-indole-5-carbonyl)phosphonic acid by measuring half life by LC/MS/MS analysis; type: physicochemical
Outline: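 SD-36 incubated in pH 8 buffer at room temperature; percentages of parent and hydrolysis products followed over time; half-life of conversion derived from the time course.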

[9] = as §2, with “after 24” for “after 2”, “hrs by LC/MS/MS analysis” for “hrs”; outline: as §3
[10] = target: Signal transducer and activator of transcription 3 (Homo sapiens, UniProt P40763); assay: Induction of STAT3 degradation in human SUP-M2 cells incubated for 4 hrs by western blot analysis; type: cell-based; outline: as §1
Mus musculus = assay: In vivo induction of STAT1 degradation in SCID mouse xenografted with human MOLM16 cells assessed as reduction in STAT1 in tumor tissue at 50 mg/kg, iv measured after 24 hrs by immunoblotting analysis; type: functional, organism-based; outline: as §4
[11] = Antitumor activity against human MOLM16 cells xenografted in SCID mouse assessed as tumor regression at 50 mg/kg, iv administered weekly measured after 2 weeks; type: functional
Outline: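 SCID mice bearing MOLM-16 xenografts given compound iv once weekly at 25 or 50 mg/kg. Tumor volume and body weight measured every 2 days. Growth inhibition expressed against vehicle-treated controls.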

[12] = target: T2, Signal transducer and activator of transcription 5A (Homo sapiens, UniProt P42229); assay: Binding affinity to human recombinant STAT5A assessed as dissociation constant incubated for 15 mins by biolayer interferometry
T2 sequence (P42229 whole entry): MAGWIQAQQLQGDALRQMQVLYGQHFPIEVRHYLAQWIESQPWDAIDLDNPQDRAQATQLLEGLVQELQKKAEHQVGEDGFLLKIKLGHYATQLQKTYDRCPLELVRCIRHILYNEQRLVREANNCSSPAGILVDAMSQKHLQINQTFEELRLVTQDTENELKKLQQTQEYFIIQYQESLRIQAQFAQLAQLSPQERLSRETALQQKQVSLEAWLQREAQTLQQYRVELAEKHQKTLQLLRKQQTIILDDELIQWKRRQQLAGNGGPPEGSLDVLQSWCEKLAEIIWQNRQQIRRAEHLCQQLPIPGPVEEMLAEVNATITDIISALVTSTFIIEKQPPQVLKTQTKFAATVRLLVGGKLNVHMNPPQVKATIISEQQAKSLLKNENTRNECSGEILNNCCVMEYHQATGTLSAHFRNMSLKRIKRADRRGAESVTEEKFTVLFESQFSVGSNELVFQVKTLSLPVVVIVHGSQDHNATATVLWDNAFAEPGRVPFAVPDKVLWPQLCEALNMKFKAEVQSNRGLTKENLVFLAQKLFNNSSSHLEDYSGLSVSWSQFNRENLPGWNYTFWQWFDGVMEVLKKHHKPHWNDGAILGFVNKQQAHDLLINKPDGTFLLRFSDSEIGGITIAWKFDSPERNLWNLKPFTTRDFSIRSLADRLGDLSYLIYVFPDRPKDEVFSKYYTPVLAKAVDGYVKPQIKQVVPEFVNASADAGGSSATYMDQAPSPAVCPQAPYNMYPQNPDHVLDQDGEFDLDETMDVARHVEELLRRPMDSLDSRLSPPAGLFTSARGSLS
Outline: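 Biolayer interferometry with recombinant human STAT1, STAT2, STAT3, STAT4, STAT5A, STAT5B or STAT6 proteins containing their SH2 domain. Compound run in 2× serial dilutions from 200 nM. Kd taken from steady-state fitting of equilibrium responses against concentration using a 1:1 binding model.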

T1 sequence (P42226 2-847 limits assumed): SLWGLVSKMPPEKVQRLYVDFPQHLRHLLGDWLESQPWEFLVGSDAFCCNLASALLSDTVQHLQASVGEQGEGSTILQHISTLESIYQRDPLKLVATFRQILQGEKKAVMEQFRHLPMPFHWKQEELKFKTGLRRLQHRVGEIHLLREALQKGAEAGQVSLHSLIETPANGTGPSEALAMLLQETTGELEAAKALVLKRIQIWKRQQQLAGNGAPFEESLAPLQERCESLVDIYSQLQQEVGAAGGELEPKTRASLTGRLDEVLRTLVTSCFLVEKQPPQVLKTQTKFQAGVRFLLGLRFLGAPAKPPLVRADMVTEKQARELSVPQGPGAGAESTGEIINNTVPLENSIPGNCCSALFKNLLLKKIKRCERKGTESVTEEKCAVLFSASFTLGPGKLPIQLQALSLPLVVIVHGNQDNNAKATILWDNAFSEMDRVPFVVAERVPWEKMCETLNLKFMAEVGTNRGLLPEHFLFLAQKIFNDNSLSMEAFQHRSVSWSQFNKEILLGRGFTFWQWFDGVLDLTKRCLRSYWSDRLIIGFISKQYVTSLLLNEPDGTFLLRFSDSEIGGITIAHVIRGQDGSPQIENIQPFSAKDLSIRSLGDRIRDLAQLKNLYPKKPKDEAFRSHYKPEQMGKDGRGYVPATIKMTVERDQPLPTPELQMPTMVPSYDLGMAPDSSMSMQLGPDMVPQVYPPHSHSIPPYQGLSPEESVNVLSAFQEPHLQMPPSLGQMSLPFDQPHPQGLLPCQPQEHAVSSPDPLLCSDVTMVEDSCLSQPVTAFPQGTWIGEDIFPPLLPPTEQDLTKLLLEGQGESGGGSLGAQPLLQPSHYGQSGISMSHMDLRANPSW
T1 sequence (Q96SW2 whole entry partner): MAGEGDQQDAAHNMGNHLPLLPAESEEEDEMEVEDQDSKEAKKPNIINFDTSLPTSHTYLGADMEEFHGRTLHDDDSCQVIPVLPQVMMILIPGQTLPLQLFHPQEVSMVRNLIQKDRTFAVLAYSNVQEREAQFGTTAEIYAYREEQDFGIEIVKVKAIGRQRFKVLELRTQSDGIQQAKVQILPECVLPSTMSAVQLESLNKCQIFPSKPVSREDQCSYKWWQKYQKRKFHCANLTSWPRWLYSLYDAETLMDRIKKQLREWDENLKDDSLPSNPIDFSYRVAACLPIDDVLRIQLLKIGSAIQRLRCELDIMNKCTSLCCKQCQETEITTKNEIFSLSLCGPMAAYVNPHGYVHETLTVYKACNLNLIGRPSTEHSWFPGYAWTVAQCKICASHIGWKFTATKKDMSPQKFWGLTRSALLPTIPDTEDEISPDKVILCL
Chain of Protein cereblon/Signal transducer and activator of transcription 4 (Homo sapiens) (Q14765 whole entry, looked up): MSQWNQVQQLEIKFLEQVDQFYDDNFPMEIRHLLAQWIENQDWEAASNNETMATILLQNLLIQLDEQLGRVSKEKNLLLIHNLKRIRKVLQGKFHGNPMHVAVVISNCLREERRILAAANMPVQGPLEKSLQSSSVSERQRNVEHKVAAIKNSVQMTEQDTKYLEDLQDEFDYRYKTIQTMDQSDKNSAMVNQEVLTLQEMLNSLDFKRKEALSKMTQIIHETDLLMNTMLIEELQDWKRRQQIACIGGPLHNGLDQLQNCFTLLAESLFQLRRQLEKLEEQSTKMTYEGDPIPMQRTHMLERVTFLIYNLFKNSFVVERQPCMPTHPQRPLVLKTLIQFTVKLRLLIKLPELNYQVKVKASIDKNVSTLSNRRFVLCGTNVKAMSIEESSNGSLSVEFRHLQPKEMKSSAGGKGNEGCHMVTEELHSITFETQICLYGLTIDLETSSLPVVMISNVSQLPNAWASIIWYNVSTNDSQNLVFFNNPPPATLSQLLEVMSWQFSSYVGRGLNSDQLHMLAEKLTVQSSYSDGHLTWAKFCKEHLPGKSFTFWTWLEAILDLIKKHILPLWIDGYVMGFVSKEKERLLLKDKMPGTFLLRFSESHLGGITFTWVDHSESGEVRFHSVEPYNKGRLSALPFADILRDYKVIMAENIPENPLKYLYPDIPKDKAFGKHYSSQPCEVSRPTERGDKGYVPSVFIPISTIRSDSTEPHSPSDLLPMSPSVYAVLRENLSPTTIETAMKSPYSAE
Chain of Protein cereblon/Signal transducer and activator of transcription 4 (Homo sapiens) (Q96SW2 whole entry, looked up): as the sequence (Q96SW2 whole entry partner) above
Chain of Signal transducer and activator of transcription 3 (P40763 whole entry): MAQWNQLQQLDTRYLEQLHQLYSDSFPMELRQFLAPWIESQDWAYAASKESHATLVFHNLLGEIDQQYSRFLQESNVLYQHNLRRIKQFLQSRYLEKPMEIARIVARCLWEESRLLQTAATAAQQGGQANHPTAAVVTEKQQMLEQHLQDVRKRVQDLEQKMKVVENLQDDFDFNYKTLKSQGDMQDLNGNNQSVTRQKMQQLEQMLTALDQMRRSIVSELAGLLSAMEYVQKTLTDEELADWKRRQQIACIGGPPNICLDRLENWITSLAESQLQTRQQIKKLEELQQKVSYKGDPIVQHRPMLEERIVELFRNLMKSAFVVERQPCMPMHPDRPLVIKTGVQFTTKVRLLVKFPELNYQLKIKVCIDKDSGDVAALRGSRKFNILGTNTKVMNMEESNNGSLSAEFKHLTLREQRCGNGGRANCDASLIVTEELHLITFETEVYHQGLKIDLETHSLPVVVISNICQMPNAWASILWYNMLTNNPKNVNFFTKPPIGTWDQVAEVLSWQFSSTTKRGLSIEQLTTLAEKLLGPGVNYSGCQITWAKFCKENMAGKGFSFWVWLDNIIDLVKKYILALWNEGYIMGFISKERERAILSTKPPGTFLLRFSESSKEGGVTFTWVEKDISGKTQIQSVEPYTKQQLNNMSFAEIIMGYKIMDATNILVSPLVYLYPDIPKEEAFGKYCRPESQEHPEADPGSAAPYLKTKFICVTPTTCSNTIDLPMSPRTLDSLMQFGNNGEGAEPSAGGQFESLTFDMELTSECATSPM

Row | SMILES | Activity [1] | Activity [2] | Drug metabolism [3] | Activity [4] | Drug metabolism [5] [%] | Activity [6] | Activity [7] | t1/2 [8] [h] | Drug metabolism [9] [%] | DC50 [10] [nM] | Activity (Mus musculus) | Activity [11] [%] | pKd [12]
1 | NC(=O)CC[C@H](NC(=O)[C@@H]1CC[C@@H]2CCN(C(=O)CCCCCC#Cc3cccc4c3CN(C3CCC(=O)NC3=O)C4=O)C[C@H](NC(=O)c3cc4cc(C(F)(F)P(=O)(O)O)ccc4[nH]3)C(=O)N21)C(=O)NC(c1ccccc1)c1ccccc1 (stereo partly drawn) | inactive | inactive | Metabolite detected | inactive | 50 | inactive | inactive | 22 | 90 |  |  |  | 
2 | NC(=O)CC[C@H](NC(=O)[C@@H]1CC[C@@H]2CCN(C(=O)CCCCCC#Cc3cccc4c3CN(C3CCC(=O)NC3=O)C4=O)C[C@H](NC(=O)c3cc4cc(C(=O)P(=O)(O)O)ccc4[nH]3)C(=O)N21)C(=O)NC(c1ccccc1)c1ccccc1 (stereo partly drawn) |  |  |  |  |  |  |  |  |  | 1200 | inactive | 100 | < 8.00
